Measurements as given in ChEMBL document CHEMBL2163200, “Synthesis, biological evaluation, and structure-activity relationships of novel substituted N-phenyl ureidobenzenesulfonate derivatives blocking cell cycle progression in S-phase and inducing DNA double-strand breaks” (J Med Chem, 2012).
The source made the active and inactive calls. The rule behind the calls is not given here.

What was measured:
Jurkat [1] = assay: Cell cycle arrest in human Jurkat E6-1 cells assessed as accumulation at G0/G1 phase at 57 uM after 24 hrs by FACS flow cytometry; type: functional
How it was run: (§1)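 Jurkat E6 cells cultured in RPMI 1640 with 10% FBS at 37 °C, 5% CO2. Compounds serially diluted in medium, starting 50% above the M21 IC50. 4.0 × 10^5 cells were exposed for 24 h. Cells were washed with PBS, chicken red blood cells added as internal standard, and fixed in ice-cold EtOH. After 1 h on ice in PBS with 1 μg/mL DAPI, phase distribution was read by flow cytometry. DMSO-treated cells served as control.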

Jurkat [2] = assay: Cell cycle arrest in human Jurkat E6-1 cells assessed as accumulation at S phase at 57 uM after 24 hrs by FACS flow cytometry; type: functional
How it was run: (§2)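 Jurkat E6 T-lymphoblasts in RPMI 1640 with 10% FBS, 37 °C, 5% CO2. […] Chicken red blood cells were added as internal standard. Cells were fixed in ice-cold EtOH and stained with 1 μg/mL DAPI on ice for 1 h before flow cytometry of phase distribution. Vehicle control was 0.5% DMSO.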

Jurkat [3] = assay: Cell cycle arrest in human Jurkat E6-1 cells assessed as accumulation at G2/M phase at 57 uM after 24 hrs by FACS flow cytometry; type: functional
How it was run: (§3)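 Jurkat E6 cells grown in RPMI 1640 with 10% FBS at 37 °C, 5% CO2. Compounds were serially diluted in medium starting 50% above the M21 IC50. 4.0 × 10^5 cells were exposed for 24 h, then washed and spiked with chicken red blood cells as internal standard. Cells were fixed in ice-cold ethanol, stained with 1 μg/mL DAPI on ice for 1 h, and phase distribution was read by flow cytometry. The control was 0.5% DMSO.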

M21 [4] = assay: Cytotoxicity against human M21 cells after 48 hrs by SRB assay; type: functional, cell-based; conditions: M21, 48 h
How it was run: (§4)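 NCI sulforhodamine B protocol. Cells were grown in high-glucose DMEM with 5% FBS and seeded per well at 4 × 10^3 (HT-29), 3.5 × 10^3 (M21) or 3 × 10^3 (MCF-7), then allowed 24 h to attach. Serial dilutions from 200 μM to 780 nM final were applied in DMSO <0.5% for 48 h. Cells were fixed with cold TCA (10% final) and stained with SRB, with absorbance read at 530–568 nm. Growth inhibition was computed against day-0 plates, giving the 50% inhibitory concentration. At least two experiments in triplicate, CV <10%.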

Jurkat [5] = assay: Cell cycle arrest in human Jurkat E6-1 cells assessed as accumulation at G2/M phase at 22 uM after 24 hrs by FACS flow cytometry; type: functional; how it was run: as §3
HT-29 = assay: Cytotoxicity against human HT-29 cells after 48 hrs by SRB assay; type: functional, cell-based; conditions: HT-29, 48 h; how it was run: as §4
MCF7 = assay: Cytotoxicity against human MCF7 cells after 48 hrs by SRB assay; type: functional, cell-based; conditions: MCF7, 48 h; how it was run: as §4
Jurkat [6] = assay: Cell cycle arrest in human Jurkat E6-1 cells assessed as accumulation at S phase at 22 uM after 24 hrs by FACS flow cytometry; type: functional; how it was run: as §3
Jurkat [7] = assay: Cell cycle arrest in human Jurkat E6-1 cells assessed as accumulation at G0/G1 phase at 22 uM after 24 hrs by FACS flow cytometry; type: functional; how it was run: as §1
Jurkat [8] = assay: Cell cycle arrest in human Jurkat E6-1 cells assessed as accumulation at G2/M phase at 28 uM after 24 hrs by FACS flow cytometry; type: functional; how it was run: as §3
Jurkat [9] = assay: Cell cycle arrest in human Jurkat E6-1 cells assessed as accumulation at G0/G1 phase at 28 uM after 24 hrs by FACS flow cytometry; type: functional; how it was run: as §1
Jurkat [10] = assay: Cell cycle arrest in human Jurkat E6-1 cells assessed as accumulation at S phase at 28 uM after 24 hrs by FACS flow cytometry; type: functional; how it was run: as §2
Jurkat [11] = assay: Cell cycle arrest in human Jurkat E6-1 cells assessed as accumulation at S phase at 8.3 uM after 24 hrs by FACS flow cytometry; type: functional; how it was run: as §2
Jurkat [12] = assay: Cell cycle arrest in human Jurkat E6-1 cells assessed as accumulation at G2/M phase at 8.3 uM after 24 hrs by FACS flow cytometry; type: functional; how it was run: as §3
Jurkat [13] = assay: Cell cycle arrest in human Jurkat E6-1 cells assessed as accumulation at G0/G1 phase at 8.3 uM after 24 hrs by FACS flow cytometry; type: functional; how it was run: as §1
M21 [14] = assay: Induction of DNA damage response in human M21 cells assessed as phosphorylation of H2AX into gammaH2AX at IC50 after 24 hrs by DAPI staining-based immunofluorescence assay; type: functional, cell-based
How it was run: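 M21 cells (1 × 10^5) on fibronectin-coated coverslips, grown 24 h, then exposed to agent for 24 h at 37 °C; 0.5% DMSO control. Fixed with 3.7% formaldehyde and permeabilized with 0.1% saponin/3% BSA. Probed with mouse anti-H2AX pS139 antibody for 2 h at room temperature. Nuclei counterstained with DAPI; nuclear γH2AX foci viewed by epifluorescence microscopy.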

Jurkat [15] = assay: Cell cycle arrest in human Jurkat E6-1 cells assessed as accumulation at G0/G1 phase at 40 uM after 24 hrs by FACS flow cytometry; type: functional; how it was run: as §1
Jurkat [16] = assay: Cell cycle arrest in human Jurkat E6-1 cells assessed as accumulation at G2/M phase at 40 uM after 24 hrs by FACS flow cytometry; type: functional; how it was run: as §3
Jurkat [17] = assay: Cell cycle arrest in human Jurkat E6-1 cells assessed as accumulation at S phase at 40 uM after 24 hrs by FACS flow cytometry; type: functional; how it was run: as §2
Jurkat [18] = assay: Cell cycle arrest in human Jurkat E6-1 cells assessed as accumulation at G0/G1 phase at 26 uM after 24 hrs by FACS flow cytometry; type: functional; how it was run: as §1
Jurkat [19] = assay: Cell cycle arrest in human Jurkat E6-1 cells assessed as accumulation at S phase at 26 uM after 24 hrs by FACS flow cytometry; type: functional; how it was run: as §2
Jurkat [20] = assay: Cell cycle arrest in human Jurkat E6-1 cells assessed as accumulation at G2/M phase at 26 uM after 24 hrs by FACS flow cytometry; type: functional; how it was run: as §3
Jurkat [21] = assay: Cell cycle arrest in human Jurkat E6-1 cells assessed as accumulation at G0/G1 phase at 15 uM after 24 hrs by FACS flow cytometry; type: functional; how it was run: as §1
[22] = Toxicity in fertilized chicken embryo assessed as mortality rate at 30 ug per egg, iv administered on day 11 measured on day 17 by CAM assay; type: organism-based, Gallus gallus; conditions: in vivo, read-out: Activity
How it was run: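 Fertilized chicken eggs grafted on the CAM with HT-1080 cells (3.5 × 105/egg) received a 100 μL intravenous injection under the CAM on day 11. The drug was diluted in Cremophor EL/99% ethanol/PBS (1/1/14 v/v). Groups held 10–12 eggs and were incubated until day 17, when dead embryos and signs of toxicity were counted per group.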

Jurkat [23] = assay: Cell cycle arrest in human Jurkat E6-1 cells assessed as accumulation at S phase at 15 uM after 24 hrs by FACS flow cytometry; type: functional; how it was run: as §3
HT-1080 = assay: Antitumor activity against human HT1080 cells xenografted in chicken chorioallantoic membrane assessed as inhibition of tumor growth at 30 ug per egg, iv administered on day 11 measured on day 17 by CAM assay; type: functional
How it was run: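 HT-1080 fibrosarcoma cells (3.5 × 105/egg) were applied onto freshly exposed CAM of fertilized chicken eggs. On day 11, drug from a DMSO stock was diluted in Cremophor EL/99% ethanol/PBS (1/1/14 v/v) and 100 μL was injected into a vein under the CAM. Groups of 10–12 eggs were kept to day 17, embryos were euthanized at 4 °C for ≥4 h, and tumor wet weight was recorded.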

Jurkat [24] = assay: Cell cycle arrest in human Jurkat E6-1 cells assessed as accumulation at G2/M phase at 15 uM after 24 hrs by FACS flow cytometry; type: functional; how it was run: as §1
Jurkat [25] = assay: Cell cycle arrest in human Jurkat E6-1 cells assessed as accumulation at G2/M phase at 12 uM after 24 hrs by FACS flow cytometry; type: functional; how it was run: as §1
Jurkat [26] = assay: Cell cycle arrest in human Jurkat E6-1 cells assessed as accumulation at S phase at 12 uM after 24 hrs by FACS flow cytometry; type: functional; how it was run: as §3
Jurkat [27] = assay: Cell cycle arrest in human Jurkat E6-1 cells assessed as accumulation at G0/G1 phase at 12 uM after 24 hrs by FACS flow cytometry; type: functional; how it was run: as §1

Compound O=C(NCCCCl)Nc1cccc(S(=O)(=O)Oc2ccc(O)cc2)c1 has an Activity (Jurkat [1]) of 43%, an Activity (Jurkat [2]) of 48% and an Activity (Jurkat [3]) of 9%. The IC50 (M21 [4]) was 49 µM.

CCCc1ccccc1NS(=O)(=O)c1ccc(NC(=O)NCCCCl)cc1 gave an Activity (Jurkat [5]) of 23%, an IC50 (HT-29) of 26 µM and an IC50 (MCF7) of 35 µM. It also gave an Activity (Jurkat [6]) of 41%, an Activity (Jurkat [7]) of 36% and an IC50 (M21 [4]) of 38 µM.

Cc1ccccc1OS(=O)(=O)c1cccc(NC(=O)NCCCCl)c1 showed an IC50 (HT-29) of 21 µM, an Activity (Jurkat [8]) of 19% and an IC50 (MCF7) of 27 µM. The Activity (Jurkat [9]) was 43%, the Activity (Jurkat [10]) was 38% and the IC50 (M21 [4]) was 29 µM.

Work on Cc1ccccc1OS(=O)(=O)c1ccc(NC(=O)NCCCCl)cc1 yielded an Activity (Jurkat [11]) of 70%, an Activity (Jurkat [12]) of 10% and an Activity (Jurkat [13]) of 20%. The IC50 (MCF7) was 27 µM, the Activity (M21 [14]) was “Active” and the IC50 (M21 [4]) was 25 µM.

CCNC(=O)Nc1cccc(S(=O)(=O)Oc2ccccc2C)c1 showed an IC50 (HT-29) of 44 µM, an Activity (Jurkat [15]) of 25% and an IC50 (MCF7) of 55 µM. For the same compound, the Activity (Jurkat [16]) was 15%, the Activity (M21 [14]) was “Active” and the Activity (Jurkat [17]) was 60%. It also gave an IC50 (M21 [4]) of 51 µM.

CCCc1ccccc1NS(=O)(=O)c1cccc(NC(=O)NCCCCl)c1 showed an IC50 (HT-29) of 15 µM, an IC50 (MCF7) of 18 µM and an Activity (Jurkat [18]) of 44%. It also gave an Activity (Jurkat [19]) of 43%, an Activity (Jurkat [20]) of 13% and an IC50 (M21 [4]) of 23 µM.

With CCc1ccccc1OS(=O)(=O)c1ccc(NC(=O)NCCCCl)cc1 the Activity (Jurkat [21]) was 26%, the mortality at 6 days [22] was 0% and the Activity (Jurkat [23]) was 63%. The Activity (M21 [14]) was “Active”, the IC50 (M21 [4]) was 15 µM and the TGI (HT-1080) was 68%. It also gave an Activity (Jurkat [24]) of 11%.

CCNC(=O)Nc1cccc(S(=O)(=O)Oc2ccccc2CC)c1 gave an IC50 (HT-29) of 33 µM, an Activity (Jurkat [25]) of 11% and an Activity (Jurkat [26]) of 63%. The Activity (M21 [14]) was “Active”, the Activity (Jurkat [27]) was 26% and the IC50 (M21 [4]) was 30 µM.
